Published values gathered from unrelated publications.
Observed: parasite growth

SMILES | organism | technique | time | setting | IC50
CC(C)(C)CC(C)(C)Nc1c(-c2cccnc2)nc2ncccn12 | Leishmania amazonensis | MTT | 72 h | promastigote | > 100 µM
COc1ccc(S(=O)(=O)c2ccc(OC)c(OC)c2OC)cc1 | Leishmania braziliensis | MTT | 24 h | promastigote | 32 µM
Oc1ccc(/C=C/c2cc(O)cc(O)c2)cc1 | Leishmania amazonensis | MTT | 72 h | promastigote | 97.9 µM
C=C1CC[C@@H]2[C@](C)(CCC[C@@]2(C)C(=O)O)[C@H]1CC[C@H](C)CC(=O)O | Leishmania amazonensis |  | 72 h | promastigote | 70 µg/mL
N=C(N)c1ccc(OCCCCCOc2ccc(C(=N)N)cc2)cc1 | Leishmania amazonensis | imaging | 48 h | intracellular, amastigote | 3.4 µM
C[C@@H]1[C@H](O)[C@@H](C)/C=C/C=C/C=C/C=C/C=C/C=C/C=C/[C@H](O[C@@H]2O[C@H](C)[C@@H](O)[C@H](N)[C@@H]2O)C[C@@H]2O[C@](O)(C[C@@H](O)C[C@@H](O)[C@H](O)CC[C@@H](O)C[C@@H](O)CC(=O)O[C@H]1C)C[C@H](O)[C@H]2C(=O)O | Leishmania braziliensis | MTT | 24 h | promastigote | 22 µM
CCCCCCCCc1nc2ncccn2c1NC(C)(C)CC(C)(C)C | Leishmania amazonensis | MTT | 72 h | promastigote | 40.6 µM
COc1ccc(Sc2ccccc2)c(OC)c1OC | Leishmania braziliensis | MTT |  | promastigote | 14 µM
C[C@@H]1[C@H](O)[C@@H](C)/C=C/C=C/C=C/C=C/C=C/C=C/C=C/[C@H](O[C@@H]2O[C@H](C)[C@@H](O)[C@H](N)[C@@H]2O)C[C@@H]2O[C@](O)(C[C@@H](O)C[C@@H](O)[C@H](O)CC[C@@H](O)C[C@@H](O)CC(=O)O[C@H]1C)C[C@H](O)[C@H]2C(=O)O | Leishmania amazonensis |  | 72 h | promastigote | 0.06 µg/mL
CC(C)(C)CC(C)(C)Nc1c(-c2ccc(-c3ccccc3)cc2)nc2ncccn12 | Leishmania amazonensis | MTT | 72 h | promastigote | 31.1 µM
COc1ccc([S+]([O-])c2ccc(OC)c(OC)c2OC)cc1 (stereo not drawn) | Leishmania braziliensis | MTT | 24 h | promastigote | 15.2 µM
C=C1CC[C@@H]2[C@](C)(CCC[C@@]2(C)C(=O)O)[C@H]1CCc1ccoc1 | Leishmania amazonensis |  | 72 h | promastigote | 35 µg/mL
